Results on four compounds are retold here after paper PMC5831081 (Biochemistry, 2017).

The target of data set [1] is T1, CYP2B4 (Oryctolagus cuniculus, UniProt P00178, H226Y).
T1 sequence (P00178 with tags, fused parts or gaps H226Y): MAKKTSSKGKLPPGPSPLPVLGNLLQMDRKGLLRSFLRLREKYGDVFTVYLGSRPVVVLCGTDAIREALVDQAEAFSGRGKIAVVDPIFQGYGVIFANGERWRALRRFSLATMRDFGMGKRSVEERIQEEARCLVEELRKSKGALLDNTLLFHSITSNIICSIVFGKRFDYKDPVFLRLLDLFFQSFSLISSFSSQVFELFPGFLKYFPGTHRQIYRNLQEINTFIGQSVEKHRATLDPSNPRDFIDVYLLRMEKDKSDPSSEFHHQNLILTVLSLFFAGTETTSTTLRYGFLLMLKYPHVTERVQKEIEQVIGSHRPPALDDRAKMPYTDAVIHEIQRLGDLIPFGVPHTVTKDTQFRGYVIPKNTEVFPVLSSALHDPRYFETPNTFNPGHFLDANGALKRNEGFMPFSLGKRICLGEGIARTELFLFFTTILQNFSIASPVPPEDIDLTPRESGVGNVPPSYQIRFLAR
Briefly: NADPH-dependent 7-EFC O-deethylation enzyme inhibition assay. Type of data set: biochemical, rabbit. To be noted: for mechanism of inhibition: CYP2B4, non-linear regression analysis.

Data set [2] deals with T2, CYP2B6 (Homo sapiens, UniProt P20813, K262R/Y226H).
T2 sequence (P20813 with tags, fused parts or gaps Y226H/K262R): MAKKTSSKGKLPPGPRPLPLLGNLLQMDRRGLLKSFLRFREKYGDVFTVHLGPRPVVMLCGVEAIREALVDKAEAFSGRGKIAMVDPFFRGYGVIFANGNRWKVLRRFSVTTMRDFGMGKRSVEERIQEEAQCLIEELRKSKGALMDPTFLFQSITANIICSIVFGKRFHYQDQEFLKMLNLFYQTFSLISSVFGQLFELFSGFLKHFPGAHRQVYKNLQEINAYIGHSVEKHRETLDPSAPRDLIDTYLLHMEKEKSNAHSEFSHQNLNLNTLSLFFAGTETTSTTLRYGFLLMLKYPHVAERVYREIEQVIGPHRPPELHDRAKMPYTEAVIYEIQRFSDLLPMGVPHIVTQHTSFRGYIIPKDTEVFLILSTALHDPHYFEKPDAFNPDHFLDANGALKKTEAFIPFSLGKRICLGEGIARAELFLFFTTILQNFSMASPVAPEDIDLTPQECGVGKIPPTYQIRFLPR
The experiment in a line: Spectral binding titration. To be noted: for Kd: KS.

A further data set concerns human CYP2B6. The experiment in a line: Spectral binding titration. To be noted: CYP2B6 spectral titration, with vs without POR.
Data set [3] deals with T3, CYP2B6 L363V (Homo sapiens, UniProt P20813, K262R/L363V/Y226H).
T3 sequence (P20813 with tags, fused parts or gaps Y226H/K262R/L363V limits assumed): T2 sequence (P20813 with tags, fused parts or gaps Y226H/K262R) with L344V
The experiment in a line: NADPH-dependent 7-EFC O-deethylation enzyme inhibition assay. Type of data set: biochemical.

The target of data set [4] is T2, CYP2B6. Described as above. Type of data set: biochemical. To be noted: for mechanism of inhibition: CYP2B6, non-linear regression analysis; for IC50: NADPH-based IC50, CYP2B6.
Data set [5] has as its target T1, CYP2B4. Briefly: NADPH oxidation assay. Type of data set: biochemical, rabbit. To be noted: CYP:POR:cyt b5 1:4:2, 20 μM inhibitor, 37 °C. The gist of the method: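 Purified CYP2B was reconstituted with POR and cyt b5 at CYP:POR:cyt b5 1:4:2, or 0:4:2 for the partner-only control. Mixtures contained ligand (20 µM unless stated) and 1% acetone in 300 µL. After 5 min preincubation at 37 °C, 0.2 mM NADPH was added. NADPH consumption was recorded kinetically as the A340 decrease (ε 6.22 mM-1 cm-1). Rates are nmol/min/nmol P450, mean ± SD of three independent experiments.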

The target in data set [6] is T4, CYP2B4 I363V (Oryctolagus cuniculus, UniProt P00178, H226Y/I363V).
T4 sequence (P00178 with tags, fused parts or gaps H226Y/I363V limits assumed): T1 sequence (P00178 with tags, fused parts or gaps H226Y) with I344V
The conditions noted are these: CYP2B4 I363V valine mutant.

The next data set has as its target T5, rat CYP2B1 (Rattus norvegicus, UniProt P00176).
T5 sequence (P00176 1-491): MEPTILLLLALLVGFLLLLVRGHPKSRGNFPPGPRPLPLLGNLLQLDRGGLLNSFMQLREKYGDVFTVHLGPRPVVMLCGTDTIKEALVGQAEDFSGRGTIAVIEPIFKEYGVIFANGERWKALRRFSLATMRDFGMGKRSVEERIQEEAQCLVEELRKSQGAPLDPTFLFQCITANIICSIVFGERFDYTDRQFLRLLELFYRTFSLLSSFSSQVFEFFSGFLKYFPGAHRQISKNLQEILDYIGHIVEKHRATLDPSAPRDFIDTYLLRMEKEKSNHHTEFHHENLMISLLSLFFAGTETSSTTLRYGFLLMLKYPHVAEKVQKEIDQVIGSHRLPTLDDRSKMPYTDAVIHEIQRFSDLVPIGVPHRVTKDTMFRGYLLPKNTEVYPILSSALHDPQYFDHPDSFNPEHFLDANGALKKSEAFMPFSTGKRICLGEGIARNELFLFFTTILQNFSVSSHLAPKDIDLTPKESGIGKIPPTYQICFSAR
Briefly: Spectral binding titration. To be noted: spectral binding titrations.

For the next data set, the target named is T6, rabbit CYP2B4 (Oryctolagus cuniculus, UniProt P00178, A26S/E2A/G22K/H226Y/H23K/H27K/K25S/P24T/R29K).
T6 sequence (P00178 with tags, fused parts or gaps H226Y limits assumed): T1 sequence (P00178 with tags, fused parts or gaps H226Y)
The experiment in a line: Spectral binding titration. To be noted: spectral binding titrations.

Data set [7] addresses T3, CYP2B6 L363V. The conditions noted are these: CYP2B6 L363V valine mutant.
The target in data set [8] is T2, CYP2B6. Briefly: Cumene hydroperoxide. To be noted: for IC50: CuOOH-based IC50, CYP2B6. The format is biochemical. In a few lines:
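Purified CYP2B6 was tested alone or with cyt b5 (CYP:cyt b5 1:2) in HEPES buffer at 37 °C, with 7-EFC near KM and varying test compound. Reactions started with 0.5 mM cumene hydroperoxide. For kinetics, 7-HFC formation was followed continuously in stirred 500 µL of 0–200 µM 7-EFC. Initial-slope rates were fitted to Michaelis–Menten. IC50 came from a four-parameter logistic fit. Mean ± SD, n=3.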

Data set [9] concerns the target T4, CYP2B4 I363V. The experiment in a line: NADPH-dependent 7-EFC O-deethylation kinetics. The format is biochemical, rabbit. The gist of the method: (§1)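 Purified CYP2B was reconstituted with POR and cyt b5 (molar 1:4:2 or 1:4:0), 2.5–5 pmol CYP, in 100 µL HEPES pH 7.4 with 7-EFC at 37 °C. After 5 min preincubation, 1 mM NADPH was added. After 5 min, reactions were quenched with ice-cold acetonitrile and diluted into 0.1 M Tris pH 9.0. 7-HFC was measured by fluorescence (ex 410/em 510 nm) against a daily 0–50 µM 7-HFC standard curve.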

The target of another data set is T7, CYP2B1 (Rattus norvegicus, UniProt P00176).
T7 sequence (P00176 1-491): T5 sequence (P00176 1-491)
Briefly: NADPH-dependent 7-EFC O-deethylation kinetics. The format is biochemical. The gist of the method: as §1

The target in data set [10] is T2, CYP2B6. Briefly: Incubation of POA with CYP2B6, UPLC-MS search for oxidative metabolites. Type of data set: in vitro ADME. The conditions noted are these: POA incubated with CYP2B6, with or without NADPH.
The mark [11] stands for this setting: CYP2B6, with POR (1 μM CYP, 4 μM POR), HEPES buffer.
Setting [12] is: CYP2B6, without POR, HEPES buffer.
Where [13] appears, read: CYP2B6, without POR, sucrose buffer.
Setting [14] is: KI, CYP2B6, CYP:POR:cyt b5 1:4:2, 0-200 μM 7-EFC, 37 °C.
Setting [15] is: Ki,app (Cheng-Prusoff from IC50), CYP2B6, absence of cyt b5.
The mark [16] stands for this setting: Ki,app (Cheng-Prusoff from IC50), CYP2B6, presence of cyt b5.

Residue numbers refer to the chain shown, from its start. Values joined by “and” are separate entries in the source; they are usually repeats but may differ in a detail not shown here. Identical values can stand only once.

By Kd is commonly meant a measure of binding affinity in units of concentration. Read a high Kd as weaker binding. The term IC50 denotes the concentration at which inhibition is half-maximal. High values mean weaker potency, low ones greater potency. For orientation: Km means the substrate concentration at which the rate is half of its maximum.

Turning to `Nc1ccc(Oc2cc(Cl)c(Cl)cc2Cl)cc1` [2′4′5′TCPOA, 4-(2′,4′,5′-trichlorophenoxy)aniline], the Ki came out at 370 ± 40 nM on CYP2B4 [1]; 750 ± 100 nM on CYP2B6 L363V [3]; 640 ± 80 nM on CYP2B6 [4] (setting [14]); 1800 nM at CYP2B6 [4] (setting [15]); 220 nM on CYP2B6 [4] (setting [16]). For the same compound, the mechanism of inhibition entry at CYP2B4 [1] and at CYP2B6 [4] was “competitive inhibitors” in each case. Also, the “Type-II (%)” value came to 17±3% on CYP2B6 [2] (setting [11]), 19±1% on CYP2B6 [2] (setting [12]) and 9±1% at CYP2B6 [2] (setting [13]). For the same compound, the Kd was determined as 8100 ± 1700 nM at CYP2B6 [2] (setting [11]), 1400 ± 400 nM at CYP2B6 [2] (setting [12]) and 700 ± 300 nM on CYP2B6 [2] (setting [13]). The “fold increase of KS (decrease in affinity) on including POR” value is recorded as 4-6 fold in the data set on human CYP2B6 and 5.8 fold in the data set on human CYP2B6 (listed as 2′4′5′-TCPOA). Besides, the IC50 on CYP2B6 [4] (CYP:POR (no cyt b5)) was found to be 3700 ± 300 nM; at CYP2B6 [4] (CYP:POR:cyt b5), 430 ± 40 nM. The NADPH oxidation rate at CYP2B4 [5] came out at 20±1 nmol/min/nmolP450.
Turning to `Nc1ccc(Cc2ccc(Cl)cc2Cl)cc1` [2′4′DCBA, 4-[(2′,4′-dichlorophenyl)methyl]aniline], the “relative affinity among the ligands tested” value at CYP2B6 [2] (spectral binding titrations, CYP2B6) is listed as “highest affinity”; on rat CYP2B1 it was “highest affinity”; at rabbit CYP2B4, “highest affinity”. Moreover, the “relative affinity among the congeners” value on CYP2B4 I363V [6] and at CYP2B6 L363V [7] was “highest affinity” each time.
Turning to `CCOc1ccc2c(C(F)(F)F)cc(=O)oc2c1` [7-EFC, 7-Ethoxy-4-(trifluoromethyl)coumarin, reference compound], at CYP2B6 [8] (CYP2B6 with CuOOH), the “kcat of 7-EFC O-deethylation” value is 0.007 s⁻¹. Moreover, on CYP2B6 [8] (human, CYP2B6 enzyme with cumene hydroperoxide, pH 7.4), the Michaelis-Menten constant (Km) stood at 56 µM. Besides, the “Michaelis constant for 7-EFC” value on CYP2B4 I363V [9] and on CYP2B1 was ~ 120 μM throughout.
Turning to `Nc1ccc(Oc2ccccc2)cc1` [POA, 4-(phenoxy)aniline], the Ki is 1300 ± 650 nM on CYP2B4 [1]; 67000 ± 10000 nM at CYP2B6 L363V [3]; 13000 ± 1900 nM on CYP2B6 [4] (setting [14]); 7500 nM at CYP2B6 [4] (setting [15]); 13500 nM on CYP2B6 [4] (setting [16]). The mechanism of inhibition result at CYP2B4 [1] is recorded as “competitive inhibitors”; at CYP2B6 L363V [3] (CYP2B6 L363V, non-linear regression analysis), “non-competitive inhibitor”; on CYP2B6 [4], “competitive inhibitors”. The “CYP-mediated oxidative metabolites identified by UPLC-MS” value at CYP2B6 [10] is given as “no potential CYP-mediated oxidative metabolites”. Besides, the “Type-II (%)” value on CYP2B6 [2] (setting [11]) is given as 9.2±3.3%; on CYP2B6 [2] (setting [12]), 16±1%; on CYP2B6 [2] (setting [13]), 26±1%. For the same compound, the Kd was 2800 ± 1400 nM on CYP2B6 [2] (setting [11]), 670 ± 360 nM on CYP2B6 [2] (setting [12]) and 1200 ± 200 nM on CYP2B6 [2] (setting [13]). In the data set with human CYP2B6, the “fold increase of KS (decrease in affinity) on including POR” value was 4.2 fold and 4-6 fold. Besides, the half-inhibitory concentration (IC50) at CYP2B6 [8] (CYP alone) turned out to be 38000 ± 7000 nM; against CYP2B6 [8] (CYP:cyt b5), 44000 ± 14000 nM; against CYP2B6 [4] (CYP:POR (no cyt b5)) it was 15000 ± 1000 nM; at CYP2B6 [4] (CYP:POR:cyt b5) it was 27000 ± 5000 nM. Moreover, at CYP2B6 [4] (CYP2B6, NADPH-driven, with vs without cyt b5), the “fold increase of IC50 by cyt b5” value is recorded as 1.8 fold. The compound also came in with an NADPH oxidation rate at CYP2B4 [5] of 33±2 nmol/min/nmolP450.
